The subject of one data set is VCaP cells. The experiment in a line: Cell viability. In kind it is cell-based, human. To be noted: for growth inhibition of VCaP cells stimulated by spironolactone: 0.1, 1 or 5μM abiraterone, 10μM bicalutamide or 10μM MDV3100, 7 days; for proliferation of VCaP (WT-AR): 1 and 10μM, CSS, 7 days.
The test system of the next data set is LNCaP cells. Description: Cell viability. To be noted: for growth inhibition of LNCaP cells stimulated by eplerenone / growth inhibition of LNCaP cells stimulated by spironolactone: 0.1, 1 or 5μM abiraterone, 10μM bicalutamide or 10μM MDV3100, 7 days; for proliferation of hormone-stripped LNCaP (T877A-AR): 1 and 10μM, CSS, 7 days. In kind it is cell-based, human.

The test system of data set [1] is PSA and TMPRSS2 mRNA expression in LNCaP cells. The experiment in a line: Quantitative RT-PCR of AR-regulated genes, LNCaP. In kind it is cell-based, human. The method, boiled down:
(§1)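 Cells held 24 h in phenol red-free medium with charcoal-stripped serum, then treated 5 h with test compound (0.1–10 µM) or 0.1nM R1881. After RNA extraction and cDNA synthesis, SYBR Green qPCR for PSA and TMPRSS2 used 50ng cDNA per reaction, each sample run in duplicate. Normalised to actin and GAPDH, relative to a reference sample (2^-ΔΔCt). 3 independent experiments, mean ± SEM.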

For data set [2], the system named is wild-type (WT)-AR. The experiment in a line: PSA-ARE3-luc luciferase reporter assay in transfected PC-3 cells, WT-AR. In kind it is cell-based, human. The following applies: compared to R1881.
The subject of data set [3] is WT or mutant AR (T877A, D879G, W741C, M749L, R629Q). Description: ARE3-luciferase reporter assay in PC-3 cells, WT and mutant AR panel. In kind it is cell-based, human. In general terms: A reporter such as luciferase makes a cellular process visible.
The target in data set [4] is T1, T877A-AR (Homo sapiens, UniProt P10275, T878A).
T1 sequence (P10275 1-920 T878A): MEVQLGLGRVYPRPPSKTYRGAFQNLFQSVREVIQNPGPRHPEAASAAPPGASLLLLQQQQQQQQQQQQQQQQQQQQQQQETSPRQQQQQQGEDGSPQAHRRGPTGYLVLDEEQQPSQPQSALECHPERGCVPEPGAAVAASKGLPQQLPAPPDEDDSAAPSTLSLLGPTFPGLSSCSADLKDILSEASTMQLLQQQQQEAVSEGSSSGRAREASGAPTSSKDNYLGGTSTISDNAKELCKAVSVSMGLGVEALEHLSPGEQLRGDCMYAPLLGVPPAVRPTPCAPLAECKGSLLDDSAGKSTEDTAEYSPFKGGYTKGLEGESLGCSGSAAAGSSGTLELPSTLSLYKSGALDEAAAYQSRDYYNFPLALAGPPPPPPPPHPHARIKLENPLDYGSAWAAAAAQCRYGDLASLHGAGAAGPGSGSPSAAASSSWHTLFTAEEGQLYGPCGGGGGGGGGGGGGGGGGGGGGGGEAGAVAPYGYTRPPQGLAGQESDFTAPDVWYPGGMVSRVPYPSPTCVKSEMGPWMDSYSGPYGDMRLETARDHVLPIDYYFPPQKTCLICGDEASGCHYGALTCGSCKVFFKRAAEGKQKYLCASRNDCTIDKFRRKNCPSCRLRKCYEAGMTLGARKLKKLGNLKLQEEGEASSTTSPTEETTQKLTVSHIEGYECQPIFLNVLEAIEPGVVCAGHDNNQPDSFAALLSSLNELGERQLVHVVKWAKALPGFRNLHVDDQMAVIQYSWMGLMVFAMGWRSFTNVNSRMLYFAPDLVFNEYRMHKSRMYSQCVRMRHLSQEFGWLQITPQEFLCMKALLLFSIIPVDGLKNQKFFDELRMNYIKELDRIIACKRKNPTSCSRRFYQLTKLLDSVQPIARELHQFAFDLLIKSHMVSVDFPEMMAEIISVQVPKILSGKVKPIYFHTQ
The experiment in a line: cell-based. In kind it is binding.

The subject of the next data set is AR. The following applies: cited from earlier work.
For data set [5] the following is noted: patients ref 2; cited from earlier work.
Data set [6] has as its system WT or mutant human AR (T877A, G142V, P533S, T575A, H874Y, R629Q). Description: GRE2-TATA-Luc reporter assay in COS-7 cells co-transfected with AR. In kind it is cell-based.
Another data set concerns DU145. The experiment in a line: Cell proliferation, DU145. In kind it is cell-based, human. The following applies: AR-negative prostate cancer cell line.
For data set [7], the system named is castration-resistant prostate cancer (CRPC). To be noted: 1000mg abiraterone daily ref 1, 2; cited from earlier work.
A further data set has as its system PC-3. The experiment in a line: Cell proliferation, PC-3. In kind it is cell-based, human. To be noted: AR-negative prostate cancer cell line.
The nature of a further data set: Solubility in cell media. In kind it is physicochemical. The following applies: plasma or biological fluid, kinetic from dmso stock.
Another data set deals with T2, LNCaP (T877A-AR) (Homo sapiens, UniProt P10275, T878A).
T2 sequence (P10275 1-920 T878A): T1 sequence (P10275 1-920 T878A)
The experiment in a line: cell-based. In kind it is binding.

The next data set has as its target T3, WT-AR (Homo sapiens, UniProt P10275).
T3 sequence (P10275 1-920): T1 sequence (P10275 1-920 T878A) with A878T
The experiment in a line: cell-based. In kind it is binding.

Data set [8] concerns the target T1, T877A-AR. In kind it is cell-based.
Data set [9] concerns PSA and TMPRSS2 mRNA expression in VCaP cells. Description: Quantitative RT-PCR of AR-regulated genes, VCaP. In kind it is cell-based, human. To be noted: 0.1 - 10μM eplerenone, 5 hours. The gist of the method:
as §1

In a further data set the test system is D879G-AR. Description: PSA-ARE3-luc luciferase reporter assay in transfected PC-3 cells, D879G-AR. In kind it is cell-based, human. The following applies: compared to R1881. The method, boiled down:
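Human AR expression plasmid carrying the mutation (confirmed by sequencing) co-transfected with PSA-ARE3-luc reporter into PC-3 cells. Cells grown 30 h in phenol red-free RPMI 1640 with 10% charcoal-stripped serum, then exposed 16 h to test compound (DMSO ≤0.2%) with R1881 as reference agonist. Luminescence read after ONE Glo. Fold change vs DMSO control; EC50 by nonlinear regression; 3 independent experiments, 16 replicates.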

The subject of data set [10] is wild-type (WT)-AR. The following applies: cited from earlier work.
For data set [11] the following is noted: 100mg eplerenone ref 6, cited from earlier work.
The next data set has as its system W741C-AR. Description: PSA-ARE3-luc luciferase reporter assay in transfected PC-3 cells, W741C-AR. In kind it is cell-based, human.

Residue numbers refer to the chain shown, from its start. Entries after “also recorded” stand apart in the source; their conditions may differ. Like-named read-outs stand apart in the source and are kept apart here.

For `CNC(=O)c1ccc(N2C(=S)N(c3ccc(C#N)c(C(F)(F)F)c3)C(=O)C2(C)C)cc1F` [MDV3100], the “growth inhibition of VCaP cells stimulated by spironolactone” value in the data set with VCaP cells is on record as “more profound inhibition”. In the data set on LNCaP cells, the “growth inhibition of LNCaP cells stimulated by eplerenone” value is “more profound inhibition” and the “growth inhibition of LNCaP cells stimulated by spironolactone” value is reported as “more profound inhibition”. Also, the “inhibition of induction of TMPRSS2 expression by eplerenone” value in data set [1] (LNCaP, 10μM eplerenone, 10μM MDV3100, 5 hours) is “more significantly than bicalutamide or abiraterone”.

With `C[C@]12C=CC(=O)C=C1CC[C@@H]1[C@@H]2C(=O)C[C@@]2(C)[C@H]1CC[C@]2(O)C(=O)CO` [prednisone], the “activation of WT-AR” value in the data set on wild-type (WT)-AR [2] was “do not activate”.

In general, EC50 refers to the midpoint of the concentration-response curve. Higher therefore signals lower potency in that assay. For orientation: solubility means the dissolved amount per volume that the medium holds. Read a high solubility as much dissolved substance. `C[C@]12CC[C@H](O)CC1=CC[C@@H]1[C@@H]2CC[C@]2(C)C(c3cccnc3)=CC[C@@H]12` [abiraterone]: the “inhibition of stimulated WT and mutant AR activity” value in [3] (0.1nM R1881, 16 hours) is reported as “dose-proportional inhibition”. Moreover, in [3] (1μM abiraterone), the AR inhibition result is recorded as “up to 32%”. Besides, in [3] (doses up to 25μM), the “increase in reporter-luciferase activity (agonistic activity) with WT-AR or any mutation tested” value was “did not observe an increase in reporter-luciferase activity; also recorded: no agonistic activity was observed”. This molecule had an EC50 at T877A-AR [4] of 7.9 µM. Besides, in the data set on AR, the “binding to the AR” value was “failed to identify binding” and the “effect on AR levels” value was “dose-dependent decrease in AR levels”. Also, the doses safely tolerated result in data set [5] is listed as “at least 2000 mg daily”. Moreover, the “inhibition of R629Q-AR” value in data set [6] (COS-7, 10nM DHT, compared with PC-3 ARE3-luciferase assay) is on record as “Higher concentrations of abiraterone were required”. In data set [6] (COS-7, activated by 10nM DHT for 24 hours, 0.1 - 5μM), the “inhibition of WT-AR, T877A-AR, G142V-AR, P533S-AR, T575A-AR and H874Y-AR” value was “dose-proportional inhibition”. The “inhibitory effect on proliferation of DU145” value in the data set with DU145 is reported as “No inhibitory effect was observed”. The “objective tumor responses, CRPC patients” value in data set [7] is reported as “up to 60%”. The “inhibitory effect on proliferation of PC-3” value with PC-3 is on record as “No inhibitory effect was observed”. The “growth inhibition of VCaP cells stimulated by spironolactone” value with VCaP cells is given as “dose-proportional growth inhibition”. Besides, the “doses with significant inhibition of proliferation of VCaP” value in the data set on VCaP cells (CSS with 0.1nM R1881, 7 days) is ≥ 5 µM. For the same molecule, the solubility in the data set “Solubility in cell media” is > 25 µM. Moreover, in the data set on LNCaP cells, the “growth inhibition of LNCaP cells stimulated by eplerenone” value was “dose-proportional growth inhibition” and the “growth inhibition of LNCaP cells stimulated by spironolactone” value is “dose-proportional growth inhibition”. Also, the “doses with significant inhibition of proliferation of LNCaP” value in the data set with LNCaP cells (CSS with 0.1nM R1881, 7 days) was ≥ 5 µM. At LNCaP (T877A-AR), this molecule displayed an EC50 of 2.6 µM. Besides, the EC50 on WT-AR worked out at 13.4 µM. For the same molecule, the “inhibition of activation of T877A-AR by 1μM eplerenone” value on T877A-AR [8] is given as “significantly inhibited”. In data set [1] (5μM abiraterone, 0.1nM R1881, 5 hours), the “regulation of PSA and TMPRSS2 in LNCaP cells treated with abiraterone” value is given as “down-regulation”.

Consider `C[C@@H]1C[C@H]2[C@@H]3CCC4=CC(=O)C=C[C@]4(C)[C@@]3(F)[C@@H](O)C[C@]2(C)[C@@]1(O)C(=O)CO` [dexamethasone], for which, in the data set on wild-type (WT)-AR [2], the “activation of WT-AR” value is “do not activate”.

One may read the Cmax as the maximum level reached in the sampled fluid or tissue. As for `COC(=O)[C@@H]1CC2=CC(=O)CC[C@]2(C)[C@@]23O[C@@H]2C[C@@]2(C)[C@@H](CC[C@@]24CCC(=O)O4)[C@H]13` [eplerenone], the “expression of PSA and TMPRSS2 in VCaP” value in data set [9] is “not in VCaP”. In the data set on wild-type (WT)-AR [2], the “activation of WT-AR” value is reported as “does not activate”. Further, the “activation of D879G-AR” value in the data set on D879G-AR is reported as “does not activate”. In addition, the “proliferation of VCaP (WT-AR)” value in the data set on VCaP cells is “only spironolactone increased the proliferation”. Further, the “proliferation of hormone-stripped LNCaP (T877A-AR)” value in the data set with LNCaP cells was “increased proliferation”. Besides, the “binding and activation of wild-type (WT)-AR” value in the data set on wild-type (WT)-AR [10] is “did not bind and activate”. In addition, the Cmax was 1720 ± 280 ng/mL in data set [11] and 4.2 µM in data set [11] (read-out: Cmax (equivalent)). Also, in the data set with W741C-AR, the “activation of W741C-AR” value is reported as “does not activate”. The “expression of PSA and TMPRSS2 in LNCaP” value in data set [1] (0.1 - 10μM eplerenone, 5 hours) is given as “significantly increased expression”.

For `CC(=O)S[C@@H]1CC2=CC(=O)CC[C@]2(C)[C@H]2CC[C@@]3(C)[C@@H](CC[C@@]34CCC(=O)O4)[C@H]12` [spironolactone], the “activation of WT-AR” value in the data set with wild-type (WT)-AR [2] is recorded as “activates”. Besides, the “activation of D879G-AR” value with D879G-AR was “activates”. Besides, the “proliferation of VCaP (WT-AR)” value with VCaP cells is given as “increased the proliferation”. Further, in the data set with LNCaP cells, the “proliferation of hormone-stripped LNCaP (T877A-AR)” value is “increased proliferation”.

Regarding `CC(O)(CS(=O)(=O)c1ccc(F)cc1)C(=O)Nc1ccc(C#N)c(C(F)(F)F)c1` (stereo not shown) [bicalutamide], the “activation of W741C-AR” value in the data set with W741C-AR is recorded as “activated”.

Values taken from article PMC4281708 (Cancer research, 2012).
